Published values from different studies.
Compare with care: the assays were run in different laboratories.
Target: Testis-specific serine/threonine-protein kinase 1 (TSSK1B, Homo sapiens, UniProt Q9BXA7)
Residues used in one study (Q9BXA7 1-367): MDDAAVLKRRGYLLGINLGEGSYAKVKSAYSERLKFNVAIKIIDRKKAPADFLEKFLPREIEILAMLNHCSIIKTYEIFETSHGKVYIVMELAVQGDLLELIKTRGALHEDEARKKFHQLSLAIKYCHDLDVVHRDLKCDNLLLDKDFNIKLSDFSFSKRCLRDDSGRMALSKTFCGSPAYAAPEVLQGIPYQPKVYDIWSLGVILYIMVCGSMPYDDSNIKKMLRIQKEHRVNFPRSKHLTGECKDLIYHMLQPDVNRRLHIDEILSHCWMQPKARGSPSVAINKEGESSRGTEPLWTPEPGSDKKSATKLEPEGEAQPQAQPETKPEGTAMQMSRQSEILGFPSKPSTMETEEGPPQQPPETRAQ

Compound | test | setting | measurement | result
FC(F)(F)c1ccc2c(c1)nc(-c1cccnc1)n2C1CC1 | cell-free assay, competition with immobilised ligand | 1 µM | remaining binding | 100%
O=C(Nc1cnn(-c2csc(C(=O)NC3COC3)c2)c1)Nc1c(F)cccc1Cl | enzyme activity, inhibitor | 5 µM | remaining activity | 107%
CCOc1cc(-c2nncn2C)ccc1Nc1ncc2cc(C)nc(NCC(C)(C)C)c2n1 | enzyme activity, inhibitor, FRET | 1 µM | inhibition | < 15%
CNC(=O)c1ccc(Nc2ncc(C(F)(F)F)c(NCc3nccnc3N(C)S(C)(=O)=O)n2)cc1 | cell-free assay, competition with immobilised ligand | 0.1 µM | remaining binding | 64%
Cc1ccc(NC(=O)c2ccc(C)c(C(F)(F)F)c2)cc1C#Cc1nn(C2CCC(O)CC2)c2ncnc(N)c12 (stereo not drawn) | cell-free assay | 10 µM | remaining signal | 100%
COc1cc(/C=C/C(=O)CC(=O)/C=C/c2ccc(O)c(OC)c2)ccc1O | enzyme activity, inhibitor | 1 µM | activity vs control | 106%
Cc1c(NC(=O)c2cc(C(N)=O)nc3cc(F)ccc23)c(C(F)(F)F)nn1Cc1ccc(C(C)(C)C)cc1 | cell-free assay, competition with immobilised ligand | 1 µM | remaining binding | 100%
Cc1ccc(C(=O)Nc2ccc(CN3CCN(C)CC3)c(C(F)(F)F)c2)cc1C#Cc1cnc2cccnn12 | enzyme activity, inhibitor | 23.5 nM | remaining activity | 83%
O=C1Nc2ccc(Cl)cc2C1=Cc1cc(Cl)c(O)c(Cl)c1 | cell-free assay | 0.5 µM | remaining signal | 88.2%
O=C(Nc1cccnn1)N1CC(C/C=C/c2cncc(Oc3ccc(C(F)(F)F)cn3)n2)C1 | cell-free assay, competition with immobilised ligand | 1 µM | remaining binding | 100%
CNc1cccc2cc(C(=O)Nc3ccc(C(=O)O)cc3)c(=O)[nH]c12 | enzyme activity, inhibitor | 10 µM | inhibition | 2.1%
Cc1ccc(Nc2nccc(N(C)c3ccc4c(C)n(C)nc4c3)n2)cc1S(N)(=O)=O | enzyme activity, inhibitor | 10 µM | inhibition | 1%
O=S(=O)(NC1CCC(c2cc(F)ccc2F)(S(=O)(=O)c2ccc(Cl)cc2)CC1)C(F)(F)F (stereo not drawn) | cell-free assay, competition with immobilised ligand | 1 µM | remaining binding | 100%
Cc1cc(NC(=O)c2cccc3cc(-c4cccc5[nH]nc(N)c45)ccc23)ccc1F | enzyme activity, inhibitor | 0.1 µM | activity vs control | 86%
O=C1NC(=O)c2cc(Nc3ccc(F)cc3)c(Nc3ccc(F)cc3)cc21 | cell-free assay | 0.5 µM | remaining signal | 90.2%
CCCS(=O)(=O)Nc1ccc(F)c(C(=O)c2c[nH]c3ncc(-c4ccc(Cl)cc4)cc23)c1F | enzyme activity, inhibitor | 1 µM | inhibition | < 10%
CNC(=O)c1cc(Oc2ccc(NC(=O)Nc3ccc(Cl)c(C(F)(F)F)c3)cc2)ccn1 | enzyme activity, inhibitor | 0.3 µM | inhibition | -6%
CN(C)C(=O)Cn1cc(-c2nc(C3(c4ccc(-c5cnc(N)nc5)cc4)CC3)no2)cn1 | cell-free assay, competition with immobilised ligand | 1 µM | remaining binding | 100%
Cc1sc(C(=O)NC2COC2)cc1-n1cc(NC(=O)Nc2c(F)cccc2Cl)cn1 | enzyme activity, inhibitor | 10 µM | remaining activity | 103%
N#Cc1ccc(Nc2ccc3[nH]c(=O)[nH]c3c2)c(Cl)c1 | cell-free assay, competition with immobilised ligand | 1 µM | remaining binding | 56%
CC(C)(C)c1nc2c(s1)c1nc(N)ncc1c1ccc(NS(=O)(=O)c3c(F)cccc3F)c(F)c12 | enzyme activity, inhibitor, radiometric | 1 µM | remaining activity | 88%
CN(C)C1CCN(CC#Cc2nn(C3CCCC3)c3nc(NCc4ccccc4)ncc23)C1 (stereo not drawn) | enzyme activity, inhibitor, FRET | 10 µM | inhibition | -8%
CCN(CC)CCNC(=O)c1c(C)[nH]c(/C=C2\C(=O)Nc3ccc(F)cc32)c1C | enzyme activity, inhibitor | 10 µM | inhibition | 20%
COc1cc2ncnc(Nc3ccc(Oc4ccccc4)c(C)c3C)c2cc1OC | enzyme activity, inhibitor | 1 µM | inhibition | 4%
